The structures appear in SMILES notation. In brackets after ≈: the same amount, converted by molar mass.

In one series the test system is Escherichia coli. Briefly: Antibacterial activity against Escherichia coli Tol C mutant.
Details: not given
Type of series: functional. The procedure, abridged: (§1)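 MIC determined by growth inhibition testing; the same test was also run against S. aureus.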
`CCCC/C(C)=C/C=C(\C)C(=O)c1c(O)cc(CCC/C=C/NC(=O)OC)oc1=O` [DESMETHYL MYXOPYRONIN B] yielded an MIC of 1 µg/mL (≈ 2.4 µM).
On the same count and under the same terms, to `CCCC/C(C)=C/C=C(\C)C(=O)c1c(O)cc([C@H](C)CC/C=C/NC(=O)OC)oc1=O` [MYXOPYRONIN B] belongs 2 µg/mL (≈ 4.63 µM); to `COC(=O)N/C=C/CCC(C)c1cc(O)c(C(=O)NC/C=C(\C)CCC=C(C)C)c(=O)o1` (stereo not drawn), 16 µg/mL (≈ 35.8 µM).

Tested on in the next series: not listed separately
As to the kind of experiment: Inhibition of Escherichia coli DNA-dependent RNA polymerase by nucleotide coupled NADPH/pyrophosphate release assay.
Details: not given
A digest of the protocol: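 In the pyrophosphate-release coupled assay, NADPH was monitored by fluorescence (emission ~440 nm) instead of absorbance at 340 nm. Some compounds were also tested by incorporation of radiolabeled nucleotide into RNA.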
In turn, `CCCC/C(C)=C/C=C(\C)C(=O)c1c(O)cc(CCC/C=C/NC(=O)OC)oc1=O` [DESMETHYL MYXOPYRONIN B] came in with an IC50 of 0.34 µM.
On the same count and under the same terms, to `CCCC/C(C)=C/C=C(\C)C(=O)c1c(O)cc(CCC/C=C/NC(=O)OC)n(C)c1=O` belongs 15 µM; to `CCCC/C(C)=C/C=C(\C)C(=O)c1c(O)cc(C(C)CC/C=C/NC(=O)OC)n(C)c1=O` (stereo not drawn), 20.5 µM; to `CCCC/C(C)=C/C=C(\C)C(=O)c1c(O)cc([C@H](C)CC/C=C/NC(=O)OC)oc1=O` [MYXOPYRONIN B], 0.92 µM.

The subject of a further series is Escherichia coli. As to the kind of experiment: Inhibition of Escherichia coli DNA-dependent RNA polymerase at 10 uM by nucleotide coupled NADPH/pyrophosphate release assay.
Details: not given
Consider `CCCC/C(C)=C/C=C(\C)C(=O)c1ccc(C(C)CC/C=C/NC(=O)OC)cc1O` (stereo not drawn), for which the inhibition was 38%.
For the compound `CCCCCCCCC(=O)c1c(O)cc(CCC/C=C/NC(=O)OC)oc1=O`, the inhibition is less than 20%.
The same measure, in the same setting: the figure for `COC(=O)N/C=C/CCCc1cc(O)c(C(=O)/C=C/c2ccc3[nH]ccc3c2)c(=O)o1` is less than 20%; for `COC(=O)N/C=C/CCCc1cc(O)c(C(=O)/C(C)=C\c2ccco2)c(=O)o1` it is less than 20%.
On the same count and under the same terms, the figure for `CCCCCC(=O)c1c(O)cc(CCC/C=C/NC(=O)OC)oc1=O` is less than 20%.
Same read-out and setting: the figure for `COC(=O)N/C=C/CCC(C)c1cc(O)c(C(=O)NC/C=C(\C)CCC=C(C)C)c(=O)o1` (stereo not drawn) is less than 20%.

For another series, the system named is CEM-SS. As to the kind of experiment: Cytotoxicity against human CEM-SS cells upto 40 uM after 3 days. Type of series: cell-based. To be noted: 72 h. The procedure, abridged:
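CEM-SS T lymphocytes were incubated with compound for 3 days and then treated with XTT. The signal was read […] at 450 nm/650 nm, and CC50 was determined from the readings.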
Take `CCCC/C(C)=C/C=C(\C)C(=O)c1ccc(C(C)CC/C=C/NC(=O)OC)cc1O` (stereo not drawn): the Activity result was “Non-toxic”.
For `CCCC/C(C)=C/C=C(\C)C(=O)c1c(O)cc(CCC/C=C/NC(=O)OC)oc1=O` [DESMETHYL MYXOPYRONIN B], the Activity entry is reported as “Non-toxic”.
`CCCCCCCCC(=O)c1c(O)cc(CCC/C=C/NC(=O)OC)oc1=O`: the Activity entry is recorded as “Non-toxic”.
Take `COC(=O)N/C=C/CCCc1cc(O)c(C(=O)/C=C/c2ccc3[nH]ccc3c2)c(=O)o1`: the Activity result was “Non-toxic”.
As to `CCCC/C(C)=C/C=C(\C)C(=O)c1c(O)cc(CCC/C=C/NC(=O)OC)n(C)c1=O`, the Activity entry is “Non-toxic”.
As for `COC(=O)N/C=C/CCCc1cc(O)c(C(=O)/C(C)=C\c2ccco2)c(=O)o1`, the Activity entry is “Non-toxic”.
Consider `CCCC/C(C)=C/C=C(\C)C(=O)c1c(O)cc(C(C)CC/C=C/NC(=O)OC)n(C)c1=O` (stereo not drawn), for which the Activity result was “Non-toxic”.
Still for that read-out and setting: the entry for `CCCCCC(=O)c1c(O)cc(CCC/C=C/NC(=O)OC)oc1=O` is “Non-toxic”; for `CCCC/C(C)=C/C=C(\C)C(=O)c1c(O)cc([C@H](C)CC/C=C/NC(=O)OC)oc1=O` [MYXOPYRONIN B] it is “Non-toxic”.
Consider `COC(=O)N/C=C/CCC(C)c1cc(O)c(C(=O)NC/C=C(\C)CCC=C(C)C)c(=O)o1` (stereo not drawn), for which the Activity result was “Non-toxic”.

For the next series, the system named is Escherichia coli. As to the kind of experiment: Antibacterial activity against Escherichia coli. The class given is functional.
Details: not given
The procedure, abridged: as §1
`CCCC/C(C)=C/C=C(\C)C(=O)c1ccc(C(C)CC/C=C/NC(=O)OC)cc1O` (stereo not drawn) returned an MIC greater than 64 µg/mL.
On the same count and under the same terms, the figure for `CCCC/C(C)=C/C=C(\C)C(=O)c1c(O)cc(CCC/C=C/NC(=O)OC)oc1=O` [DESMETHYL MYXOPYRONIN B] is greater than 64 µg/mL; for `CCCCCCCCC(=O)c1c(O)cc(CCC/C=C/NC(=O)OC)oc1=O` it is greater than 64 µg/mL; for `COC(=O)N/C=C/CCCc1cc(O)c(C(=O)/C=C/c2ccc3[nH]ccc3c2)c(=O)o1` it is greater than 64 µg/mL.
On the same count and under the same terms, the figure for `CCCC/C(C)=C/C=C(\C)C(=O)c1c(O)cc(CCC/C=C/NC(=O)OC)n(C)c1=O` is greater than 64 µg/mL.
For `COC(=O)N/C=C/CCCc1cc(O)c(C(=O)/C(C)=C\c2ccco2)c(=O)o1`, the MIC is greater than 64 µg/mL.
`CCCC/C(C)=C/C=C(\C)C(=O)c1c(O)cc(C(C)CC/C=C/NC(=O)OC)n(C)c1=O` (stereo not drawn) registered an MIC greater than 64 µg/mL.
Still for that read-out and setting: to `CCCCCC(=O)c1c(O)cc(CCC/C=C/NC(=O)OC)oc1=O` belongs greater than 64 µg/mL.
Still for that read-out and setting: to `CCCC/C(C)=C/C=C(\C)C(=O)c1c(O)cc([C@H](C)CC/C=C/NC(=O)OC)oc1=O` [MYXOPYRONIN B] belongs greater than 64 µg/mL; to `COC(=O)N/C=C/CCC(C)c1cc(O)c(C(=O)NC/C=C(\C)CCC=C(C)C)c(=O)o1` (stereo not drawn), greater than 64 µg/mL.

The next series concerns Staphylococcus aureus. Briefly: Antibacterial activity against Staphylococcus aureus.
Details: not given
Type of series: functional.
With `CCCC/C(C)=C/C=C(\C)C(=O)c1ccc(C(C)CC/C=C/NC(=O)OC)cc1O` (stereo not drawn), the MIC was greater than 64 µg/mL.
`CCCC/C(C)=C/C=C(\C)C(=O)c1c(O)cc(CCC/C=C/NC(=O)OC)oc1=O` [DESMETHYL MYXOPYRONIN B] registered an MIC of 4 µg/mL (≈ 9.58 µM).
On the same count and under the same terms, to `CCCCCCCCC(=O)c1c(O)cc(CCC/C=C/NC(=O)OC)oc1=O` belongs greater than 64 µg/mL.
In turn, `COC(=O)N/C=C/CCCc1cc(O)c(C(=O)/C=C/c2ccc3[nH]ccc3c2)c(=O)o1` gave an MIC greater than 64 µg/mL.
As to `CCCC/C(C)=C/C=C(\C)C(=O)c1c(O)cc(CCC/C=C/NC(=O)OC)n(C)c1=O`, the minimum inhibitory concentration (MIC) is greater than 64 µg/mL.
In turn, `COC(=O)N/C=C/CCCc1cc(O)c(C(=O)/C(C)=C\c2ccco2)c(=O)o1` registered an MIC greater than 64 µg/mL.
The same measure, in the same setting: to `CCCC/C(C)=C/C=C(\C)C(=O)c1c(O)cc(C(C)CC/C=C/NC(=O)OC)n(C)c1=O` (stereo not drawn) belongs greater than 64 µg/mL; to `CCCCCC(=O)c1c(O)cc(CCC/C=C/NC(=O)OC)oc1=O`, greater than 64 µg/mL.
`CCCC/C(C)=C/C=C(\C)C(=O)c1c(O)cc([C@H](C)CC/C=C/NC(=O)OC)oc1=O` [MYXOPYRONIN B] registered an MIC of 1 µg/mL (≈ 2.32 µM).
Still for that read-out and setting: to `COC(=O)N/C=C/CCC(C)c1cc(O)c(C(=O)NC/C=C(\C)CCC=C(C)C)c(=O)o1` (stereo not drawn) belongs greater than 64 µg/mL.

(Values after ChEMBL document CHEMBL1140591, “Syntheses of novel myxopyronin B analogs as potential inhibitors of bacterial RNA polymerase” (Bioorg Med Chem Lett, 2007).)
